Reference: ChEMBL document CHEMBL4393654, “Discovery and Early Clinical Development of an Inhibitor of 5-Lipoxygenase Activating Protein (AZD5718) for Treatment of Coronary Artery Disease” (J Med Chem, 2019)

Assays:
[1] = target: Voltage-dependent T-type calcium channel subunit alpha-1H (Homo sapiens, UniProt O95180); experiment: Inhibition of human Cav3.2 by Ion-work electrophysiology assay
[2] = Protein binding in Sprague-Dawley rat plasma assessed as unbound fraction by equilibrium dialysis method; type: ADME, cell-free
[3] = Mutagenicity in Salmonella typhimurium TA100 in absence of rat S9 fraction by Ames test; type: toxicity; conditions: salmonella enterica subsp. enterica serovar typhimurium
Procedure, shortened: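 Ames bacterial mutagenicity test in S. typhimurium TA98 and TA100. Run with and without metabolic activation by rat S9 fraction.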

[4] = target: Solute carrier organic anion transporter family member 1B1 (Homo sapiens, UniProt Q9Y6L6); experiment: […] at recombinant human OATP1B1 expressed in HEK293 cells assessed as reduction in pivastatin uptake; type: ADME, cell-based
[5] = Half life in Beagle dog at 2 umol/kg, iv; type: ADME, Canis lupus familiaris; conditions: in vivo
[6] = target: Potassium voltage-gated channel subfamily A member 5 (Homo sapiens, UniProt P22460); experiment: Inhibition of human Kv1.5 by Ion-work electrophysiology assay
Chain of Potassium voltage-gated channel subfamily A member 5 (P22460 whole entry): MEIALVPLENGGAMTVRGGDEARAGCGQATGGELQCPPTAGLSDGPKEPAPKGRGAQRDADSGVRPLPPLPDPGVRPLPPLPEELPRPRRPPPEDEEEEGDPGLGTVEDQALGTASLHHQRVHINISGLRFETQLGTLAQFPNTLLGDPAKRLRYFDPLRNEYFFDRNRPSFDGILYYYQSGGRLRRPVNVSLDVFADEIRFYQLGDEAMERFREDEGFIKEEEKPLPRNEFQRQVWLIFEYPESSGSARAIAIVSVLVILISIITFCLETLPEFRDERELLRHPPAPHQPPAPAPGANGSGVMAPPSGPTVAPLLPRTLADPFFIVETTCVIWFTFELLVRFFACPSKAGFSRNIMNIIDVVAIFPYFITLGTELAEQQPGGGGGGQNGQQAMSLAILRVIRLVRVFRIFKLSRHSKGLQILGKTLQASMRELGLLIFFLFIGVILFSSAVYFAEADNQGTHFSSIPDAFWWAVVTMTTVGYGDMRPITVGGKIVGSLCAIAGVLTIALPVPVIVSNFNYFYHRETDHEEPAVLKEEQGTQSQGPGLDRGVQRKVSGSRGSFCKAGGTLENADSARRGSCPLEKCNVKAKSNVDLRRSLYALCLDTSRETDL

[7] = Volume of distribution at steady state in Beagle dog at 2 umol/kg, iv; type: ADME, Canis lupus familiaris; conditions: in vivo, read-out: Vdss
[8] = target: Potassium voltage-gated channel subfamily E member 1 (Homo sapiens, UniProt P15382); experiment: Inhibition of human KCNE1 by Ion-work electrophysiology assay
[9] = target: T1, Cytochrome P450 1A2 (Homo sapiens, UniProt P05177); experiment: Inhibition of recombinant human CYP1A2 expressed in Escherichia coli using CEC as substrate by fluorescence assay; type: ADME
T1 sequence (P05177 whole entry): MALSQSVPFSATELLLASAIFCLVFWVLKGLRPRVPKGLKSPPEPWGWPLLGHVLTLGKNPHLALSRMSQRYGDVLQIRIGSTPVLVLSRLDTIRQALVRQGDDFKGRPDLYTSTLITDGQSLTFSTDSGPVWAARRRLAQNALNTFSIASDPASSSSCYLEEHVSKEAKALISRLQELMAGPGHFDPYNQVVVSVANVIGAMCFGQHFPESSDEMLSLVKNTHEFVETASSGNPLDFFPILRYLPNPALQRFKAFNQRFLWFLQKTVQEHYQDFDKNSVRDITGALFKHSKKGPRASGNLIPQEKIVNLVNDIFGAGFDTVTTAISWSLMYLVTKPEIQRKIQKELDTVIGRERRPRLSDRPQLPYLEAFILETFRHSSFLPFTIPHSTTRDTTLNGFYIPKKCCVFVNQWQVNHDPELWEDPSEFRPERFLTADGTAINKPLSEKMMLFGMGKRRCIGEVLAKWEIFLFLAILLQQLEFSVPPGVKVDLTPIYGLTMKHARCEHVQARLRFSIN

[10] = target: Sodium channel protein type 5 subunit alpha (Homo sapiens, UniProt Q14524); experiment: Inhibition of human NaV1.5 by Ion-work electrophysiology assay
Chain of Sodium channel protein type 5 subunit alpha (Q14524 whole entry): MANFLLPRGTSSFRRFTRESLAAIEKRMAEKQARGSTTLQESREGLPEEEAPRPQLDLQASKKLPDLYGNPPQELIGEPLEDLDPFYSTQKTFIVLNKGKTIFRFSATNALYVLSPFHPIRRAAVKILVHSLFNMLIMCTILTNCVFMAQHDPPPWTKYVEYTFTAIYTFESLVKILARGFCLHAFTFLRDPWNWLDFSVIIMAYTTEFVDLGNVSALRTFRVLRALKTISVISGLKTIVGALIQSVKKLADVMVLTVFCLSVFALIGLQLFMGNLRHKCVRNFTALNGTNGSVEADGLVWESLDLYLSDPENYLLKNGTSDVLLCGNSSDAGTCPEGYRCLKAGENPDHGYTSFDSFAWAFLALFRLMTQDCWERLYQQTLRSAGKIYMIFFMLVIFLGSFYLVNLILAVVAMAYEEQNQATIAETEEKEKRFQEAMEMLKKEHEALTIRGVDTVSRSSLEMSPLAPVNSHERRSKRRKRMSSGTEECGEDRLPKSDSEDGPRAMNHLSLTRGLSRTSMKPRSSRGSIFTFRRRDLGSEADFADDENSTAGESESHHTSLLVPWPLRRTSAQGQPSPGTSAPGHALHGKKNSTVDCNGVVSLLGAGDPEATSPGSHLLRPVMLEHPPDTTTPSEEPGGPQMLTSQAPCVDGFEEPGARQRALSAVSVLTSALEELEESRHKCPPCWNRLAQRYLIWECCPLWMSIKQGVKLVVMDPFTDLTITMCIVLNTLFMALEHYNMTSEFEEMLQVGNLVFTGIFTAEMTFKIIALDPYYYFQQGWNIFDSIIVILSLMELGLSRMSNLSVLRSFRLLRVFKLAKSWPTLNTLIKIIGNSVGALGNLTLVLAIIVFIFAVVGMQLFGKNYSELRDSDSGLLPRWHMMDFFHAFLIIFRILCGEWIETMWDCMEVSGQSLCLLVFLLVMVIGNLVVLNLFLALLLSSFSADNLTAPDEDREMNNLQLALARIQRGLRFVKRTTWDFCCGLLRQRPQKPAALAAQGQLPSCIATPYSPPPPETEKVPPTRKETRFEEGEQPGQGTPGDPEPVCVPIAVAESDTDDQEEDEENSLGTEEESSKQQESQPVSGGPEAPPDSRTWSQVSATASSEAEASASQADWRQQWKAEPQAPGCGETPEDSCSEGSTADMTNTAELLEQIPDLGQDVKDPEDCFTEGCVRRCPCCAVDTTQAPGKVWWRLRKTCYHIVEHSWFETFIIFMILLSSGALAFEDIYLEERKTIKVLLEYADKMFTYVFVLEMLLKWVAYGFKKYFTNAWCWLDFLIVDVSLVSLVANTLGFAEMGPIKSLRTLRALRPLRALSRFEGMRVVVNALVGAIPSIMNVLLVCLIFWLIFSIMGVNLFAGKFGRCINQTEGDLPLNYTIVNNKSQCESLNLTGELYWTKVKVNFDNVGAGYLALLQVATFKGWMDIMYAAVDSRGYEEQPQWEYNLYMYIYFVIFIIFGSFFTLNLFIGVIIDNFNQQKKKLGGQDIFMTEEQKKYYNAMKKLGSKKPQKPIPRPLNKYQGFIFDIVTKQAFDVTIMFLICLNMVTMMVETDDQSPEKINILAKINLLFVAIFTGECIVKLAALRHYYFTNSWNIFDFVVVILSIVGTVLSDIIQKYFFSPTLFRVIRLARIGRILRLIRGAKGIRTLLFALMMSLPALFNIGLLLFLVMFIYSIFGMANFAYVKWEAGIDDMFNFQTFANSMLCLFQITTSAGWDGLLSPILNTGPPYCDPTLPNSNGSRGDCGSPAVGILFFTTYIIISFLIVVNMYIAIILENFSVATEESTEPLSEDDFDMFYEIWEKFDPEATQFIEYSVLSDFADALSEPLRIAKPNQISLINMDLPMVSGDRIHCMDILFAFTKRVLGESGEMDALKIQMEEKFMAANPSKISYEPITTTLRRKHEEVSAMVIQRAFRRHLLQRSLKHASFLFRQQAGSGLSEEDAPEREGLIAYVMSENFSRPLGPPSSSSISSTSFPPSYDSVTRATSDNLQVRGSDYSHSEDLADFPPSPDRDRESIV

[11] = Protein binding in human plasma assessed as unbound fraction by equilibrium dialysis method; type: ADME, cell-free
[12] = Inhibition of phospholipidosis in rat H42EC3 cells assessed as reduction in NBD-PE accumulation by SYTOX orange staining-based high content imaging analysis; type: cell-based
[13] = target: Cytochrome P450 2C9 (Homo sapiens, UniProt P11712); experiment: Inhibition of recombinant human CYP2C9 expressed in Escherichia coli using 7MFC as substrate by fluorescence assay; type: ADME
Chain of Cytochrome P450 2C9 (P11712 whole entry, the tested form may be a part): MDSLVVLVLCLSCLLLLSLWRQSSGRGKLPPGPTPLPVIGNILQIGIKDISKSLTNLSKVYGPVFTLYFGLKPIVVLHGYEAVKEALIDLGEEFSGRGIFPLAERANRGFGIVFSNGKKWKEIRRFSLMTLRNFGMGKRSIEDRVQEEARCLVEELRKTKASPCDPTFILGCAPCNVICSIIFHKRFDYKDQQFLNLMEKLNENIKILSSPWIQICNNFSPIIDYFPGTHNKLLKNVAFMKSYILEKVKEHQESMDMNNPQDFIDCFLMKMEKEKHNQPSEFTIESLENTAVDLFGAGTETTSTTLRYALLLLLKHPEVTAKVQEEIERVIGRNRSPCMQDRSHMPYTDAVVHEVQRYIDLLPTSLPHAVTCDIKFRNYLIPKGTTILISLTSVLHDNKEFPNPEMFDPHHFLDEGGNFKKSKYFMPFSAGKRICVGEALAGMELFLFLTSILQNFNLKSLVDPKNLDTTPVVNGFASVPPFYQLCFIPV

[14] = Cardiotoxicity in anesthetized Beagle dog assessed as effect on heart rate administered for 2 days as 45 mins iv infusion followed by compound washout and subsequent adrenaline dosing for 2 days as 10 mins iv infusion; type: toxicity, organism-based, Canis lupus familiaris; conditions: in vivo
[15] = target: Cytochrome P450 2C19 (Homo sapiens, UniProt P33261); experiment: Inhibition of recombinant human CYP2C19 expressed in Escherichia coli using CEC as substrate by fluorescence assay; type: ADME
Chain of Cytochrome P450 2C19 (P33261 whole entry): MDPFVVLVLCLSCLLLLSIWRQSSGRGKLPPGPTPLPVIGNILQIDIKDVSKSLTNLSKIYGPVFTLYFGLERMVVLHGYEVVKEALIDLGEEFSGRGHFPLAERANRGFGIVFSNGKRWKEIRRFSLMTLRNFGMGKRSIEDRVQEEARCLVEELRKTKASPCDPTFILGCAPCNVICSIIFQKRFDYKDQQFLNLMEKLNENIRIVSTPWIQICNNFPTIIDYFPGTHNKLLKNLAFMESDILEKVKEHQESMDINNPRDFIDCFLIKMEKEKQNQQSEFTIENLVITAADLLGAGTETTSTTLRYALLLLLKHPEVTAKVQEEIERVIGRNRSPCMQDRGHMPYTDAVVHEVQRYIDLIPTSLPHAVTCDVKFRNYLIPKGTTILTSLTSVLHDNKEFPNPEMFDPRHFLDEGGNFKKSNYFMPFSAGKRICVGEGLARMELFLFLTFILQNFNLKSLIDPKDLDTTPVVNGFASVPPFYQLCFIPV

[16] = target: T2, A-type potassium channel modulatory protein KCNIP2 (Homo sapiens, UniProt Q9NS61); experiment: Inhibition of human KChip2.2 by Ion-work electrophysiology assay
T2 sequence (Q9NS61 whole entry): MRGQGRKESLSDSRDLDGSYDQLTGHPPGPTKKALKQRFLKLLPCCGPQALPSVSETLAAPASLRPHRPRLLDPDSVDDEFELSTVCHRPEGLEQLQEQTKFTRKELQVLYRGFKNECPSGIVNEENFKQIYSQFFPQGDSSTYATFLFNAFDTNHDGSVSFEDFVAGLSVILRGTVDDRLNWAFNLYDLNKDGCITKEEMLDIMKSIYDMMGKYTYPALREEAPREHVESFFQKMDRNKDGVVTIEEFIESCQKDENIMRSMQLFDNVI

[17] = target: Potassium/sodium hyperpolarization-activated cyclic nucleotide-gated channel 4 (Homo sapiens, UniProt Q9Y3Q4); experiment: Inhibition of human HCN4 by Ion-work electrophysiology assay
Chain of Potassium/sodium hyperpolarization-activated cyclic nucleotide-gated channel 4 (Q9Y3Q4 whole entry): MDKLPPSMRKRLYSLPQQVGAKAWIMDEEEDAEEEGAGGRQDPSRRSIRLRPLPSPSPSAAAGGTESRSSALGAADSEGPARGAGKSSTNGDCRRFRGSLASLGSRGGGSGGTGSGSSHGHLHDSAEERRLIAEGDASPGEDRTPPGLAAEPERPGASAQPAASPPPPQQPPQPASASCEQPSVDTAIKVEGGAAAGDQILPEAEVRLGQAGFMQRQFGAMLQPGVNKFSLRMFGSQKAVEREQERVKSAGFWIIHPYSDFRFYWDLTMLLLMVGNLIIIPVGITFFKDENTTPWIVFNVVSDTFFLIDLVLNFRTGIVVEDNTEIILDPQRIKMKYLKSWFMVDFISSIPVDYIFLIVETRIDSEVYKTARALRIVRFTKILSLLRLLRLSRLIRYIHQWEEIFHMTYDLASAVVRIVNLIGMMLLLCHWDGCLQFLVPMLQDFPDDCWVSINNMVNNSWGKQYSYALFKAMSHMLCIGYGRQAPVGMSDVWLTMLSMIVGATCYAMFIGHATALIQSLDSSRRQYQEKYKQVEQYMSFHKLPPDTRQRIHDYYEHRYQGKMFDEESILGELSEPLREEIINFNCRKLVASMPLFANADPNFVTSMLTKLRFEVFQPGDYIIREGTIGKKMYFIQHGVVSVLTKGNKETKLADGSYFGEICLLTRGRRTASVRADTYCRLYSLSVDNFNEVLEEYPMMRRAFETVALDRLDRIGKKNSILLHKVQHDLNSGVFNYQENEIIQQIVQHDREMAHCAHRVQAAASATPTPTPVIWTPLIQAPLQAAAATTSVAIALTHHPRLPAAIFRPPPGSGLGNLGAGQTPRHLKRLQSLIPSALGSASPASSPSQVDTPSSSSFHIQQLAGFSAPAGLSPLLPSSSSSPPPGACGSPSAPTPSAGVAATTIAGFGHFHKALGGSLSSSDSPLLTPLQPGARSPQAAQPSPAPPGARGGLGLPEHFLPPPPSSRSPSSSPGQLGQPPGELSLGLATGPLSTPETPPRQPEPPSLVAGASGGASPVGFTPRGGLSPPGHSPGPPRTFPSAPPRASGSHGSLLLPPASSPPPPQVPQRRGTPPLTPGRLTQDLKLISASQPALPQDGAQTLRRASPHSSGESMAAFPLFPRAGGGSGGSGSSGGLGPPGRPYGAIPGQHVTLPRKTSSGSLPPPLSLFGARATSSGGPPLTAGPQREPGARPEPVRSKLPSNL

[18] = Toxicity in conscious telemetered Beagle dog assessed as vomiting; set-up: species or system Canis lupus familiaris; conditions: in vivo
[19] = Intrinsic clearance in human hepatocytes assessed per million cells at 1 uM measured after 2 to 60 mins by LC-MS/MS analysis; type: ADME, cell-based, Hepatocyte; conditions: read-out: CLH
[20] = target: T3, A-type voltage-gated potassium channel KCND3 (Homo sapiens, UniProt Q9UK17); experiment: Inhibition of human Kv4.3 by Ion-work electrophysiology assay
T3 sequence (Q9UK17 whole entry): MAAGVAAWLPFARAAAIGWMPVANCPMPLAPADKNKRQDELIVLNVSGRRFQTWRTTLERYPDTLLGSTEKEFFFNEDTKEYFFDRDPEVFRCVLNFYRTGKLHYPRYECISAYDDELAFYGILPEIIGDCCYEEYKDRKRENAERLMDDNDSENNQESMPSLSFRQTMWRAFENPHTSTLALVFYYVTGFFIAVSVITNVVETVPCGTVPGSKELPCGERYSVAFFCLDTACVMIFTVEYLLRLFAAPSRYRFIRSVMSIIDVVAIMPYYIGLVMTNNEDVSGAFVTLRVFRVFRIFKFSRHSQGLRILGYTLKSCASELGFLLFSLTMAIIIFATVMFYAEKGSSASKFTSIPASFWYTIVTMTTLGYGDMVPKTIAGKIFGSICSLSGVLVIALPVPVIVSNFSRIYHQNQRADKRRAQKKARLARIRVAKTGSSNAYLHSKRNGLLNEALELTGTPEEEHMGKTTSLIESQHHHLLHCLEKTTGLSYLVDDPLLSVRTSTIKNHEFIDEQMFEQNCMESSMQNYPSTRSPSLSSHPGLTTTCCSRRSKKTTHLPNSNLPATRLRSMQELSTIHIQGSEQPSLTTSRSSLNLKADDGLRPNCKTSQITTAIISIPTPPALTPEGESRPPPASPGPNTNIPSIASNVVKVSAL

[21] = Clearance in Beagle dog at 2 umol/kg, iv; type: ADME, Canis lupus familiaris; conditions: in vivo
[22] = Clearance in rat at 1 umol/kg, iv; type: ADME; conditions: in vivo
[23] = Oral bioavailability in Beagle dog at 2 umol/kg; type: ADME, organism-based, Canis lupus familiaris; conditions: in vivo
[24] = Half life in rat at 1 umol/kg, iv; type: ADME; conditions: in vivo
[25] = Volume of distribution at steady state in rat at 1 umol/kg, iv; type: ADME; conditions: in vivo, read-out: Vdss
[26] = Cardiotoxicity in dog assessed as effect on cardiac function measured up to 28 days during compound dosing; type: toxicity, Canis lupus familiaris; conditions: in vivo, 672 h

IC50 [1] [µM] | fraction unbound [2] | IC50 [4] [µM] | half-life [5] [h] | IC50 [6] [µM] | Vd [7] [L/kg] | IC50 [8] [µM] | IC50 [9] [µM] | fraction unbound [11] | IC50 [13] [µM] | IC50 [15] [µM] | IC50 [16] [µM] | IC50 [17] [µM] | hepatocyte CLint at 1 µM [19] [µL/min/1e6 cells] | IC50 [20] [µM] | Compound | Activity [3] | IC50 [10] [µM] | inhibition (INH) [12] | Activity [14] | Activity [18] | further results
> 32 | 0.014 | 2.5 | 6.8 | > 32 | 1.3 | > 33 | > 20 | 0.031 | > 20 | > 20 | > 33 | > 32 | 4.9 | > 33 | Cc1cc(-c2ccc(C(=O)[C@@H]3CCCC[C@H]3C(=O)Nc3cnn(C)c3S(N)(=O)=O)cc2)[nH]n1 | Non-Toxic | > 33 | Non-Toxic | Non-Toxic | Toxic | clearance [21]: 2.5 mL/min/kg
 | < 0.0004 | 1.4 |  |  |  | > 33 | > 20 | 0.006 | > 20 | > 20 | > 33 |  | 6 | > 33 | Cc1cc(-c2ccc(C(=O)[C@@H]3CCCC[C@H]3C(=O)Nc3cnn(C)c3C(=O)NOC(C)(C)C)cc2)[nH]n1 | Non-Toxic | > 33 | Non-Toxic | Toxic |  | clearance [22]: 1.2 mL/min/kg; bioavailability [23]: 65%; half-life [24]: 4.7 h; Vd [25]: 0.18 L/kg
> 32 | 0.024 |  | 2.1 | > 32 | 1.1 | > 33 | > 20 | 0.053 | > 20 | > 20 | > 33 | > 32 | 4.2 | > 33 | Cc1cc(-c2ccc(C(=O)[C@@H]3CCCC[C@H]3C(=O)Nc3cnn4c3C(=O)NCC4)cc2)[nH]n1 | Non-Toxic | > 33 | Non-Toxic | Non-Toxic | Non-Toxic | clearance [22]: 36 mL/min/kg; bioavailability [23]: 65%; half-life [24]: 0.45 h; Vd [25]: 1.1 L/kg; Activity [26]: Non-Toxic; clearance [21]: 7.6 mL/min/kg
